What was measured:
Type in all cases: functional
[1] = test system: OVCAR-8; experiment: Cytotoxicity against human OVCAR8 cells assessed as cell growth at 10 uM after 48 hrs by SRB assay relative to control; details: OVCAR-8, 48 h, read-out: Activity
[2] = test system: SK-MEL-5; experiment: Cytotoxicity against human SK-MEL-5 cells assessed as cell growth at 10 uM after 48 hrs by SRB assay relative to control; details: SK-MEL-5, 48 h, read-out: Activity
[3] = test system: HL-60(TB); experiment: Cytotoxicity against human HL-60(TB) cells assessed as cell growth at 10 uM after 48 hrs by SRB assay relative to control; details: HL-60, 48 h, read-out: Activity
[4] = test system: DU-145; experiment: Cytotoxicity against human DU145 cells assessed as cell growth at 10 uM after 48 hrs by SRB assay relative to control; details: DU-145, 48 h, read-out: Activity
How it was run: (§1)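 NCI primary screen of about 60 human tumour lines. Cells inoculated and preincubated, then a single test concentration added and cultures incubated 48 h. Result given as percent growth (G%) of treated versus untreated control cells.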

[5] = test system: MDA-MB-231; experiment: Cytotoxicity against human MDA-MB-231 cells assessed as cell growth at 10 uM after 48 hrs by SRB assay relative to control; details: MDA-MB-231, 48 h, read-out: Activity; how it was run: as §1
[6] = test system: EKVX; experiment: Cytotoxicity against human EKVX cells assessed as cell growth at 10 uM after 48 hrs by SRB assay relative to control; details: read-out: Activity; how it was run: as §1
[7] = test system: MDA-MB-435; experiment: Cytotoxicity against human MDA-MB-435 cells assessed as cell growth at 10 uM after 48 hrs by SRB assay relative to control; details: MDA-MB-435, 48 h, read-out: Activity
[8] = test system: SW-620; experiment: Cytotoxicity against human SW620 cells assessed as cell growth at 10 uM after 48 hrs by SRB assay relative to control; details: SW-620, 48 h, read-out: Activity
How it was run: (§2)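 NCI single-dose primary screen across about 60 human tumour lines. Each line was inoculated and preincubated on microtiter plates, then exposed to one concentration of agent for 48 h. Growth is reported as percent growth (G%) of treated cells versus untreated control cells.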

[9] = test system: NCI-H322M; experiment: Cytotoxicity against human NCI-H322M cells assessed as cell growth at 10 uM after 48 hrs by SRB assay relative to control; details: read-out: Activity
[10] = test system: SNB-75; experiment: Cytotoxicity against human SNB75 cells assessed as cell growth at 10 uM after 48 hrs by SRB assay relative to control; details: SNB-75, 48 h, read-out: Activity
[11] = test system: MCF7; experiment: Cytotoxicity against human MCF7 cells assessed as cell growth at 10 uM after 48 hrs by SRB assay relative to control; details: MCF7, 48 h, read-out: Activity; how it was run: as §1
[12] = test system: M14; experiment: Cytotoxicity against human M14 cells assessed as cell growth at 10 uM after 48 hrs by SRB assay relative to control; details: M14, 48 h, read-out: Activity; how it was run: as §1
[13] = test system: SK-MEL-2; experiment: Cytotoxicity against human SK-MEL-2 cells assessed as cell growth at 10 uM after 48 hrs by SRB assay relative to control; details: SK-MEL-2, 48 h, read-out: Activity
[14] = test system: A549; experiment: Cytotoxicity against human A549 cells assessed as cell growth at 10 uM after 48 hrs by SRB assay relative to control; details: A549, 48 h, read-out: Activity; how it was run: as §1
[15] = test system: UACC-62; experiment: Cytotoxicity against human UACC62 cells assessed as cell growth at 10 uM after 48 hrs by SRB assay relative to control; details: UACC-62, 48 h, read-out: Activity; how it was run: as §2
[16] = test system: MDA-MB-468; experiment: Cytotoxicity against human MDA-MB-468 cells assessed as cell growth at 10 uM after 48 hrs by SRB assay relative to control; details: MDA-MB-468, 48 h, read-out: Activity
[17] = test system: T47D; experiment: Cytotoxicity against human T47D cells assessed as cell growth at 10 uM after 48 hrs by SRB assay relative to control; details: read-out: Activity; how it was run: as §2
[18] = test system: CAKI-1; experiment: Cytotoxicity against human Caki1 cells assessed as cell growth at 10 uM after 48 hrs by SRB assay relative to control; details: CAKI-1, 48 h, read-out: Activity; how it was run: as §1
[19] = test system: U-251; experiment: Cytotoxicity against human U251 cells assessed as cell growth at 10 uM after 48 hrs by SRB assay relative to control; details: U-251, 48 h, read-out: Activity; how it was run: as §2
[20] = test system: MOLT-4; experiment: Cytotoxicity against human MOLT4 cells assessed as cell growth at 10 uM after 48 hrs by SRB assay relative to control; details: MOLT-4, 48 h, read-out: Activity
[21] = test system: BT-549; experiment: Cytotoxicity against human BT549 cells assessed as cell growth at 10 uM after 48 hrs by SRB assay relative to control; details: BT-549, 48 h, read-out: Activity; how it was run: as §1
[22] = test system: HCT-116; experiment: Cytotoxicity against human HCT116 cells assessed as cell growth at 10 uM after 48 hrs by SRB assay relative to control; details: HCT-116, 48 h, read-out: Activity; how it was run: as §1
[23] = test system: KM12; experiment: Cytotoxicity against human KM12 cells assessed as cell growth at 10 uM after 48 hrs by SRB assay relative to control; details: KM12, 48 h, read-out: Activity; how it was run: as §1
[24] = test system: SF-295; experiment: Cytotoxicity against human SF295 cells assessed as cell growth at 10 uM after 48 hrs by SRB assay relative to control; details: SF-295, 48 h, read-out: Activity
[25] = test system: Hs-578T; experiment: Cytotoxicity against human Hs578T cells assessed as cell growth at 10 uM after 48 hrs by SRB assay relative to control; details: read-out: Activity; how it was run: as §1
[26] = test system: UACC-257; experiment: Cytotoxicity against human UACC257 cells assessed as cell growth at 10 uM after 48 hrs by SRB assay relative to control; details: UACC-257, 48 h, read-out: Activity; how it was run: as §2
[27] = test system: NCI-H460; experiment: Cytotoxicity against human NCI-H460 cells assessed as cell growth at 10 uM after 48 hrs by SRB assay relative to control; details: NCI-H460, 48 h, read-out: Activity
[28] = test system: OVCAR-5; experiment: Cytotoxicity against human OVCAR5 cells assessed as cell growth at 10 uM after 48 hrs by SRB assay relative to control; details: OVCAR-5, 48 h, read-out: Activity
[29] = test system: CCRF-CEM; experiment: Cytotoxicity against human CCRF-CEM cells assessed as cell growth at 10 uM after 48 hrs by SRB assay relative to control; details: read-out: Activity; how it was run: as §1
[30] = test system: ACHN; experiment: Cytotoxicity against human ACHN cells assessed as cell growth at 10 uM after 48 hrs by SRB assay relative to control; details: read-out: Activity; how it was run: as §1
[31] = test system: LOX IMVI; experiment: Cytotoxicity against human LOXIMVI cells assessed as cell growth at 10 uM after 48 hrs by SRB assay relative to control; details: read-out: Activity; how it was run: as §1
[32] = test system: SNB-19; experiment: Cytotoxicity against human SNB19 cells assessed as cell growth at 10 uM after 48 hrs by SRB assay relative to control; details: SNB-19, 48 h, read-out: Activity
[33] = test system: SN12C; experiment: Cytotoxicity against human SN12C cells assessed as cell growth at 10 uM after 48 hrs by SRB assay relative to control; details: read-out: Activity

Compound CSC1=Nc2c(c(C)c(C)n2CCCC(=O)NCCc2cnc[nH]2)C2=NC(=O)CN12 has a growth at 10 µM [1] of 108%, a growth at 10 µM [2] of 101% and a growth at 10 µM [3] of 100%. It also gave a growth at 10 µM [4] of 149%, a growth at 10 µM [5] of 110% and a growth at 10 µM [6] of 99%. It also gave a growth at 10 µM [7] of 116%, a growth at 10 µM [8] of 104% and a growth at 10 µM [9] of 111%. The growth at 10 µM [10] was 78%, the growth at 10 µM [11] was 94% and the growth at 10 µM [12] was 102%. It also gave a growth at 10 µM [13] of 121%, a growth at 10 µM [14] of 101% and a growth at 10 µM [15] of 100%. For the same compound, the growth at 10 µM [16] was 89%, the growth at 10 µM [17] was 101% and the growth at 10 µM [18] was 111%. The growth at 10 µM [19] was 101%, the growth at 10 µM [20] was 97% and the growth at 10 µM [21] was 120%. It also gave a growth at 10 µM [22] of 96%, a growth at 10 µM [23] of 171% and a growth at 10 µM [24] of 106%. For the same compound, the growth at 10 µM [25] was 117%, the growth at 10 µM [26] was 114% and the growth at 10 µM [27] was 101%. The growth at 10 µM [28] was 116%, the growth at 10 µM [29] was 104% and the growth at 10 µM [30] was 112%. The growth at 10 µM [31] was 102%, the growth at 10 µM [32] was 102% and the growth at 10 µM [33] was 100%.

— ChEMBL document CHEMBL2062453, “Lead optimization through VLAK protocol: new annelated pyrrolo-pyrimidine derivatives as antitumor agents” (2012)
